Laboratory results taken from ChEMBL document CHEMBL1153755, “Convenient synthesis and antimicrobial evaluation of some novel 2-substituted-3-methylbenzofuran derivatives” (2009).
Values after ≈ are worked out from the molar mass of the structure shown.

Columns and labels:
Type in all cases: functional
Staphylococcus aureus [1] = test: Antibacterial activity against Staphylococcus aureus at 100 ug after 24 to 48 hrs by diffusion agar technique; details: read-out: IZ
How it was run: (§1)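 Hole-plate agar diffusion on nutrient agar (pH 6.2) seeded with the bacterial isolate (RCMB collection). 1 cm wells hold 100 μL of compound at 5 mg/ml in DMSO; DMSO-filled wells serve as controls. Plates are held 1 h at 4 °C, then incubated at 37 °C. Inhibition zone diameter is read after 24-48 h. Amoxicilline is the reference.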

Aspergillus fumigatus [2] = test: Antifungal activity against Aspergillus fumigatus at 100 ug after 24 to 48 hrs by diffusion agar technique; details: read-out: IZ
How it was run: (§2)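 Fungal isolates (RCMB collection) are seeded into malt extract agar (pH 5.4) and tested by hole-plate diffusion. Each 1 cm well receives 100 μL of a 5 mg/ml DMSO solution, with DMSO as control. Plates sit 1 h at 4 °C, then incubate at 28 °C. Zone diameter is measured after 24-48 h. Terbinafin is the standard.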

[3] = system: Syncephalastrum racemosum; test: Antifungal activity against Syncephalastrum racemosum at 100 ug after 24 to 48 hrs by diffusion agar technique; details: read-out: IZ; how it was run: as §2
Aspergillus niger [4] = test: Antifungal activity against Aspergillus niger at 100 ug after 24 to 48 hrs by diffusion agar technique; details: read-out: IZ; how it was run: as §2
Bacillus subtilis [5] = test: Antibacterial activity against Bacillus subtilis at 100 ug after 24 to 48 hrs by diffusion agar technique; details: read-out: IZ; how it was run: as §1
Penicillium italicum [6] = test: Antifungal activity against Penicillium italicum at 100 ug after 24 to 48 hrs by diffusion agar technique; details: read-out: IZ; how it was run: as §2
Candida albicans [7] = test: Antifungal activity against Candida albicans at 100 ug after 24 to 48 hrs by diffusion agar technique; details: read-out: IZ; how it was run: as §2
Aspergillus niger [8] = test: Antimicrobial activity against Aspergillus niger by serial dilution technique
Pseudomonas aeruginosa = test: Antibacterial activity against Pseudomonas aeruginosa at 100 ug after 24 to 48 hrs by diffusion agar technique; details: read-out: IZ; how it was run: as §1
Escherichia coli = test: Antibacterial activity against Escherichia coli at 100 ug after 24 to 48 hrs by diffusion agar technique; details: read-out: IZ; how it was run: as §1
Staphylococcus aureus [9] = test: Antimicrobial activity against Staphylococcus aureus by serial dilution technique
Candida albicans [10] = test: Antimicrobial activity against Candida albicans by serial dilution technique
Aspergillus fumigatus [11] = test: Antimicrobial activity against Aspergillus fumigatus by serial dilution technique
Penicillium italicum [12] = test: Antimicrobial activity against Penicillium italicum by serial dilution technique
[13] = system: Syncephalastrum racemosum; test: Antimicrobial activity against Syncephalastrum racemosum by serial dilution technique
Bacillus subtilis [14] = test: Antimicrobial activity against Bacillus subtilis by serial dilution technique

Molecule `CCO/C=C(\C#N)C(=O)c1oc2ccccc2c1C` has a zone of inhibition at 100 µg/disc (Staphylococcus aureus [1]) of 13 mm, a zone of inhibition at 100 µg/disc (Aspergillus fumigatus [2]) of 19 mm and a zone of inhibition at 100 µg/disc [3] of 22 mm. For the same molecule, the zone of inhibition at 100 µg/disc (Aspergillus niger [4]) was 18 mm, the zone of inhibition at 100 µg/disc (Bacillus subtilis [5]) was 7 mm and the zone of inhibition at 100 µg/disc (Penicillium italicum [6]) was 10 mm. For the same molecule, the zone of inhibition at 100 µg/disc (Candida albicans [7]) was 10 mm and the MIC (Aspergillus niger [8]) was 250 µg/mL (≈ 979 µM).

Molecule `CN(C/C=C/C#CC(C)(C)C)Cc1cccc2ccccc12` [TERBINAFINE] has a zone of inhibition at 100 µg/disc (Aspergillus fumigatus [2]) of 30 mm, a zone of inhibition at 100 µg/disc [3] of 35 mm and a zone of inhibition at 100 µg/disc (Aspergillus niger [4]) of 25 mm. The zone of inhibition at 100 µg/disc (Penicillium italicum [6]) was 20 mm and the zone of inhibition at 100 µg/disc (Candida albicans [7]) was 30 mm.

Molecule `Cc1c(C(=O)NN/C=C(\NNC(=O)c2oc3ccccc3c2C)c2ccccc2)oc2ccccc12` has a zone of inhibition at 100 µg/disc (Staphylococcus aureus [1]) of 15 mm, a zone of inhibition at 100 µg/disc (Pseudomonas aeruginosa) of 6 mm and a zone of inhibition at 100 µg/disc (Bacillus subtilis [5]) of 14 mm. The zone of inhibition at 100 µg/disc (Escherichia coli) was 5 mm and the MIC (Staphylococcus aureus [9]) was 500 µg/mL (≈ 1040 µM).

`Cc1ccc(N/N=C(\C#N)C(=O)c2oc3ccccc3c2C)cc1` showed a zone of inhibition at 100 µg/disc (Staphylococcus aureus [1]) of 4 mm, a zone of inhibition at 100 µg/disc (Aspergillus fumigatus [2]) of 12 mm and an MIC (Candida albicans [10]) of 50 µg/mL (≈ 158 µM). The zone of inhibition at 100 µg/disc (Bacillus subtilis [5]) was 6 mm and the zone of inhibition at 100 µg/disc (Candida albicans [7]) was 20 mm.

In the case of `Cc1c(C(=O)NN/C=C(\NNC(=O)c2oc3ccccc3c2C)c2ccc(Cl)cc2)oc2ccccc12`, the zone of inhibition at 100 µg/disc (Staphylococcus aureus [1]) is reported as 4 mm, the MIC (Aspergillus fumigatus [11]) is reported as 500 µg/mL (≈ 971 µM) and the zone of inhibition at 100 µg/disc (Aspergillus fumigatus [2]) is reported as 10 mm. For the same molecule, the zone of inhibition at 100 µg/disc [3] was 6 mm, the zone of inhibition at 100 µg/disc (Aspergillus niger [4]) was 5 mm and the zone of inhibition at 100 µg/disc (Bacillus subtilis [5]) was 4 mm. It also gave a zone of inhibition at 100 µg/disc (Escherichia coli) of 3 mm.

For `Cc1c(C(=O)NNC(=O)c2oc3ccccc3c2C)oc2ccccc12`, the zone of inhibition at 100 µg/disc (Staphylococcus aureus [1]) was 3 mm, the zone of inhibition at 100 µg/disc (Aspergillus fumigatus [2]) was 4 mm and the MIC (Penicillium italicum [12]) was 50 µg/mL (≈ 144 µM). For the same molecule, the zone of inhibition at 100 µg/disc [3] was 18 mm, the zone of inhibition at 100 µg/disc (Aspergillus niger [4]) was 13 mm and the MIC [13] was 50 µg/mL (≈ 144 µM). For the same molecule, the zone of inhibition at 100 µg/disc (Bacillus subtilis [5]) was 12 mm, the zone of inhibition at 100 µg/disc (Penicillium italicum [6]) was 12 mm and the zone of inhibition at 100 µg/disc (Candida albicans [7]) was 6 mm.

For `Cc1c(-c2nc3ccccc3c(=O)o2)oc2ccccc12`, the zone of inhibition at 100 µg/disc (Staphylococcus aureus [1]) was 4 mm, the zone of inhibition at 100 µg/disc (Aspergillus fumigatus [2]) was 8 mm and the zone of inhibition at 100 µg/disc [3] was 18 mm. For the same molecule, the zone of inhibition at 100 µg/disc (Aspergillus niger [4]) was 5 mm, the zone of inhibition at 100 µg/disc (Pseudomonas aeruginosa) was 8 mm and the MIC [13] was 250 µg/mL (≈ 902 µM). For the same molecule, the zone of inhibition at 100 µg/disc (Bacillus subtilis [5]) was 8 mm, the zone of inhibition at 100 µg/disc (Penicillium italicum [6]) was 6 mm and the zone of inhibition at 100 µg/disc (Candida albicans [7]) was 7 mm.

Work on `Cc1c(-c2n[nH]cc2C#N)oc2ccccc12` yielded a zone of inhibition at 100 µg/disc (Staphylococcus aureus [1]) of 10 mm, a zone of inhibition at 100 µg/disc (Aspergillus fumigatus [2]) of 20 mm and a zone of inhibition at 100 µg/disc [3] of 30 mm. For the same molecule, the zone of inhibition at 100 µg/disc (Aspergillus niger [4]) was 6 mm, the MIC [13] was 50 µg/mL (≈ 224 µM) and the zone of inhibition at 100 µg/disc (Bacillus subtilis [5]) was 18 mm. The zone of inhibition at 100 µg/disc (Candida albicans [7]) was 12 mm.

For `Cc1c(C(=O)/C(C#N)=N/O)oc2ccccc12`, the zone of inhibition at 100 µg/disc (Staphylococcus aureus [1]) was 15 mm, the zone of inhibition at 100 µg/disc (Aspergillus fumigatus [2]) was 8 mm and the zone of inhibition at 100 µg/disc (Aspergillus niger [4]) was 12 mm. It also gave an MIC (Bacillus subtilis [14]) of 125 µg/mL (≈ 548 µM), a zone of inhibition at 100 µg/disc (Bacillus subtilis [5]) of 20 mm and a zone of inhibition at 100 µg/disc (Escherichia coli) of 8 mm. The zone of inhibition at 100 µg/disc (Candida albicans [7]) was 18 mm.

With `Cc1c(-c2cc(N)n(-c3ccccc3)n2)oc2ccccc12` the zone of inhibition at 100 µg/disc (Staphylococcus aureus [1]) was 4 mm, the zone of inhibition at 100 µg/disc (Aspergillus fumigatus [2]) was 10 mm and the zone of inhibition at 100 µg/disc (Aspergillus niger [4]) was 7 mm. For the same molecule, the MIC (Bacillus subtilis [14]) was 250 µg/mL (≈ 864 µM), the zone of inhibition at 100 µg/disc (Bacillus subtilis [5]) was 25 mm and the zone of inhibition at 100 µg/disc (Escherichia coli) was 5 mm. For the same molecule, the zone of inhibition at 100 µg/disc (Candida albicans [7]) was 9 mm.

With `Cc1c(C(=O)Nc2ccccc2C(=O)O)oc2ccccc12` the zone of inhibition at 100 µg/disc (Staphylococcus aureus [1]) was 3 mm, the zone of inhibition at 100 µg/disc [3] was 22 mm and the MIC [13] was 250 µg/mL (≈ 847 µM). The zone of inhibition at 100 µg/disc (Bacillus subtilis [5]) was 12 mm and the zone of inhibition at 100 µg/disc (Penicillium italicum [6]) was 13 mm.

`CC1(C)S[C@@H]2[C@H](NC(=O)[C@H](N)c3ccc(O)cc3)C(=O)N2[C@H]1C(=O)O` [AMOXICILLIN] gave a zone of inhibition at 100 µg/disc (Staphylococcus aureus [1]) of 30 mm, a zone of inhibition at 100 µg/disc (Pseudomonas aeruginosa) of 20 mm and a zone of inhibition at 100 µg/disc (Bacillus subtilis [5]) of 25 mm. For the same molecule, the zone of inhibition at 100 µg/disc (Escherichia coli) was 30 mm.

`Cc1c(C(=O)/C(C#N)=N/Nc2ccc(Cl)cc2)oc2ccccc12` gave a zone of inhibition at 100 µg/disc (Staphylococcus aureus [1]) of 5 mm, an MIC (Candida albicans [10]) of 250 µg/mL (≈ 740 µM) and a zone of inhibition at 100 µg/disc (Candida albicans [7]) of 16 mm.
